The nature of test [1]: inhibitors of TNFa-induced NFkB p65 translocation, primary screen, imaging, HUVEC, MLSMR starter and 10KST1 sets (AID 438;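 active means inhibition above 20% together with a positive visual image hit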;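 further: compound added about 3h40 before a 20 min TNFalpha stimulation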;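 on inhibition: signal is the nuclear over cytoplasmic p65 intensity ratio per well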). The following applies: HUVEC TNFa-induced p65 nuclear translocation; cell count: measured here: nuclei count (cytotoxicity indicator), at 2.08 µM; inhibition: at 2 µM, stronger effect = higher value, 0% TNFa-plus-vehicle, 100% no-TNFa wells.
Test [2] can be described thus: endothelial E-selectin expression blockers – imaging, HUVEC, immunofluorescence, MLSMR starter and 10KST1 sets, primary screen (AID 487;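 active means visually confirmed hit in the image check and inhibition above 20%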;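 on inhibition: signal is fraction of cell area covered by stained E-selectin grains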;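 on nuclei count: 100% = median nuclei count of all wells on the same plate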). To be noted: HUVEC TNFalpha-induced E-selectin immunofluorescence imaging, at 2 µM; inhibition: stronger effect = higher value; nuclei count: measured here: cell number, toxicity.
A short description of test [3]: Primary imaging screen for DUSP6 inhibitors that restore phospho-Erk in transfected HeLa cells, chemical complementation (AID 609;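 active means compounds giving at least 50% inhibition in the cell-based MKP-3 phosphatase rescue imaging test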;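 on inhibition: phospho-Erk level distribution per well compared with pooled transfected vehicle control wells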). The following applies: HeLa MKP-3 transfected, phospho-Erk imaging KS statistic, at 10 µM, cells stimulated with TPA for 15 min.
For test [4], the target named is Dual specificity protein phosphatase 6 (Homo sapiens) (UniProt Q16828). Described as above. The following applies: HeLa MKP-3 transfected, phospho-Erk imaging KS statistic; at 10 µM; stronger effect = higher value; cells stimulated with TPA for 15 min.
Chain of Dual specificity protein phosphatase 6 (Homo sapiens) (Q16828 whole entry, looked up): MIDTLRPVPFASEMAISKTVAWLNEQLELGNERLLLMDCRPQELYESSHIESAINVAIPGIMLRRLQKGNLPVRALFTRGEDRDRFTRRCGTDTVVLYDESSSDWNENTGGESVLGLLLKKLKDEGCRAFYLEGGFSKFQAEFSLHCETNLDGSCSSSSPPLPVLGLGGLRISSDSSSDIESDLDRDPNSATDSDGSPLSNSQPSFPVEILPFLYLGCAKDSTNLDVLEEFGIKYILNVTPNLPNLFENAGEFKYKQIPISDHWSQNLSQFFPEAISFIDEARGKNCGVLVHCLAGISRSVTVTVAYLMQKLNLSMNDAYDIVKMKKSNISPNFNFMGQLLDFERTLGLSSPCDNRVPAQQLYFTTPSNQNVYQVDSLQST
The target in test [5] is Voltage-gated potassium channel subunit beta-2 (Rattus norvegicus) (UniProt P62483). Kind of test: inhibitors of rat Kvbeta2 reductase activity – biochemical, NADPH fluorescence, primary screen (AID 622;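 active means fluorescence slope higher than the sample average by over 3 SD, cut at about -0.22 in these data, passing the limit was not always enough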;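 further: slope of raw intensity against log time taken from 70 to 1610 s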). The following applies: recombinant KvBeta, 4-cyanobenzaldehyde reduction, at 10 µM, stronger effect = higher value.
Chain of Voltage-gated potassium channel subunit beta-2 (Rattus norvegicus) (P62483 whole entry, looked up): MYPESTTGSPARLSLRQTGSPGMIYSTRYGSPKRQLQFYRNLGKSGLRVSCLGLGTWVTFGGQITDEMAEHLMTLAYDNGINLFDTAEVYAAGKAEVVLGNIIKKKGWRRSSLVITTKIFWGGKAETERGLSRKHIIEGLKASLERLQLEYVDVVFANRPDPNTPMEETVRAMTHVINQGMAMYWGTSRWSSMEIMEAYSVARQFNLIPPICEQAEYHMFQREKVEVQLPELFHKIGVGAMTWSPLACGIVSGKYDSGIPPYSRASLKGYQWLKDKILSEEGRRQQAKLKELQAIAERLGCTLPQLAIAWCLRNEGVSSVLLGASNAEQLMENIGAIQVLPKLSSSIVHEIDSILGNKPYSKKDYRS
Test [6] has the same target. As to the kind of experiment: enhancers of rat Kvbeta2 NADPH turnover – biochemical, NADPH fluorescence, primary screen (AID 623;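 active means NADPH fluorescence slope more negative than the mean of all samples by about 3 SD, 99.7% confidence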;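 further: fluorescence intensity change per second fitted from 20 to 320 s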). To be noted: Recombinant KvBeta, NADPH fluorescence decrease slope, 10 min; at 10 µM; stronger effect = lower value.
The target of test [7] is Muscarinic acetylcholine receptor M4 (Homo sapiens) (UniProt P08173). As to the kind of experiment: M4-linked GIRK flux change, two-sided – cell-based, HEK293 M4/GIRK, thallium flux, BTC-AM, M4 allosteric agonist project, primary screen (AID 625).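 Further: thallium influx through GIRK channels coupled to M4 in HEK293 cells with BTC-AM dye.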 To be noted: at 10 µM, actives lie on both sides. In short, it runs like this: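 Material: M4/GIRK1/GIRK2 stable HEK293 cell line. Medium: pH 7.3 thallium assay buffer. Dosing: single compound concentration, 10 µM final. Schedule: 1 h dye loading, 2 min kinetic read. Measured by: kinetic fluorescence with BTC-AM dye. Read-out: post-addition slope, 15–24 s, of baseline-normalized fluorescence. Benchmarks: carbachol and DMSO controls.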
Chain of Muscarinic acetylcholine receptor M4 (Homo sapiens) (P08173 whole entry, looked up): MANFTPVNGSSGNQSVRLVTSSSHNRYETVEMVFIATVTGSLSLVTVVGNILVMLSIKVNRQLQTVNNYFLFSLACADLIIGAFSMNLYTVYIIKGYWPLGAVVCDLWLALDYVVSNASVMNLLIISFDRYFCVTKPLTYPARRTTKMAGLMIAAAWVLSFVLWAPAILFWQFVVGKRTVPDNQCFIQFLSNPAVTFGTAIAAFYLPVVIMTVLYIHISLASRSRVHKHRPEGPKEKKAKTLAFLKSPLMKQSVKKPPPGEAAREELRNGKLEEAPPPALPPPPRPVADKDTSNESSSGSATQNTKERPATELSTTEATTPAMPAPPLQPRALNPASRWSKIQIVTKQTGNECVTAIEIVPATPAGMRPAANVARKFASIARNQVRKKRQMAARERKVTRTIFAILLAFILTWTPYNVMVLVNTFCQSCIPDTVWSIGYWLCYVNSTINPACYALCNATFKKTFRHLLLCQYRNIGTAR

Test [8] is described as follows: inhibitors of larval lipid processing in zebrafish, primary screen, whole organism, PED6 fluorescence, gall bladder and intestine (AID 686;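 active means a full or partial loss of lipid-probe fluorescence in the fish gall bladder, intestine or both, judged by eye; inactive means no fluorescence loss, or compound toxic to the fish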;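 further: larvae 5 to 7 days old with five fish per well; signal comes from phospholipase A2 cleavage of quenched PED6 carried via bile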). The following applies: Zebrafish larvae PED6 lipid processing, fluorescence scoring; screened at 20 µM (by protocol). In short, it runs like this: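 System: live zebrafish larvae aged 5-7 days, whole organism; measure: graded gall bladder and intestinal fluorescence inhibition per well; incubation: overnight exposure; reagent: ingested quenched lipid PED6 at 100 nM; signal: By-eye fluorescence microscopy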

The nature of test [9]: loss of swimming-algae plug formation – whole organism, Chlamydomonas reinhardtii, WT vs cilia-less mutant, absorbance, 96-well, primary screen (AID 463189;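 active means inhibition at or above 50% relative to wild type and mutant plate controls; inactive means inhibition below 50%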;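 further: 0% = wild type cc124 cells in DMSO and 100% = ciliumless bld1 mutant cells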). The following applies: Chlamydomonas reinhardtii gravitaxis, OD600 absorbance, 2 days; at 10 µM; stronger effect = higher value.
The mark [10] stands for this setting: measured here: cell density z-score.
Where [11] appears, read: measured here: nuclear c-Myc green intensity z-score.
[12] abbreviates: measured here: nuclear pErk red intensity z-score, stronger effect = higher value.

What is called inhibition is the relative decrease from the control value, in per cent.

SMILES strings stand for the structures. Calls of active or inactive are those of the source.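 How the source made its calls, unless noted: active means fluorescence slope after compound addition differing from the mean of all tested samples at 99.7% confidence, mostly higher but some lower; inactive means the rest.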

For the compound `Cc1cc(=O)n2[nH]c(N3C(=O)CCC3=O)nc2n1`, the cell count in test [1] stood at 527. The inhibition was -1.3% (inactive) in test [1], 47.3% (inactive) in [2], -5.95% (inactive) in [4] and 4.51% (inactive) in test [9]. The compound further came in with a nuclei count in [2] of 172%. Also, the z-score is -0.749 in [3] (setting [10]), -0.115 in test [3] (setting [11]) and 1.44 in test [3] (setting [12]). The fluorescence slope in test [5] is -0.397 (inactive); in test [7] it was 0.00594 (inactive). The NADPH fluorescence slope in test [6] was -2.7e-05 (inactive). Moreover, the compound was called inactive in test [8].

Turning to `O=C(c1ccccc1)n1c(=S)nc2ccccn21`, the cell count in test [1] stood at 751. For the same compound, the inhibition in test [1] is -1.4% (inactive); in [2] it was -18.3% (inactive); in test [4], 7.21% (inactive); in test [9] it was 3.62% (inactive). Besides, the nuclei count in test [2] was 144%. For the same compound, the z-score in test [3] (setting [10]) is 0.295; in [3] (setting [11]), -2.19; in test [3] (setting [12]) it was 0.415. For the same compound, the fluorescence slope in test [5] is -0.421 (inactive); in test [7] it was 0.00539 (inactive). For the same compound, the NADPH fluorescence slope in [6] was -3.2e-05 (inactive). The compound was called inactive in test [8].

With `COC(=O)c1ccc(CN(C(C)=O)c2ccccc2)o1`, in test [1], the cell count stood at 547. Further, the inhibition in test [1] is 0.8% (inactive); in test [2] it was -113% (inactive); in test [4], 15.4% (inactive); in test [9], 34.2% (inactive). For the same compound, the nuclei count in [2] is 141%. Moreover, the z-score in test [3] (setting [10]) is 0.183; in [3] (setting [11]) it was -0.22; in test [3] (setting [12]), -0.676. Moreover, the results for the fluorescence slope in test [5] and in test [7] were -0.471 (inactive) and 0.00509 (inactive), respectively. Also, the NADPH fluorescence slope in [6] is -9.4e-05 (inactive). For the same compound, the outcome in [8] was inactive.

As to `O=C(CN1CCc2[nH]c3ccccc3c2C1)N1CCCCC1`, in [1], the cell count stood at 538. Further, the inhibition in test [1] is 3.2% (inactive); in [2], -91.5% (inactive); in test [4] it was 3.42% (inactive); in [9], -5.72% (inactive). The compound further returned a nuclei count in [2] of 124%. The z-score in [3] (setting [10]) was -1.09; in [3] (setting [11]), -0.293; in test [3] (setting [12]) it was -0.987. In addition, the fluorescence slope in test [5] is -0.446 (inactive); in test [7], 0.00512 (inactive). Moreover, in [6], the NADPH fluorescence slope was -8.6e-05 (inactive). Moreover, in test [8], the outcome was inactive.

In the case of `Cc1ccc(-n2ncc3c(N4CCC(C(N)=O)CC4)ncnc32)c(C)c1`, the cell count in [1] stood at 525. The inhibition in test [1] is -15.6% (inactive); in test [2], -31.1% (inactive); in [4], 7.42% (inactive); in test [9], 42.2% (inactive). In [2], the nuclei count stood at 113%. Besides, the figures for the z-score in test [3] (setting [10]), in test [3] (setting [11]) and in test [3] (setting [12]) were -0.735, 0.453 and -0.332, respectively. For the same compound, the fluorescence slope is -0.391 (inactive) in [5] and 0.0065 (inactive) in [7]. Moreover, in [6], the NADPH fluorescence slope is -3.9e-05 (inactive). The outcome in test [8] was inactive.

Take `COc1ccc(OC)c(C2C(C(=O)c3sc(C)nc3C)=C(O)C(=O)N2CCN2CCOCC2)c1` (stereo unspecified): in test [1], the cell count was 369. Moreover, the inhibition in test [1] was 2.2% (inactive); in test [2], 35.1% (inactive); in test [4] it was -4.78% (inactive); in [9], 14.2% (inactive). The compound further showed a nuclei count in test [2] of 148%. Besides, the values for the z-score in test [3] (setting [10]), in [3] (setting [11]) and in test [3] (setting [12]) were -0.927, -0.477 and 2.22, respectively. In addition, the fluorescence slope in test [5] is -0.46 (inactive); in [7], 0.00498 (inactive). Besides, the NADPH fluorescence slope in test [6] was -0.000134 (inactive). In test [8], the result was inactive.

With `CCCCCSc1nc(C)c(CC(=O)O)c(=O)[nH]1`, in [1], the cell count worked out at 400. Moreover, the inhibition in test [1] was -8.8% (inactive); in test [2] it was -27.1% (inactive); in test [4], 1.04% (inactive); in [9], 34.5% (inactive). In test [2], this compound had a nuclei count of 114%. Besides, the z-score in test [3] (setting [10]) is 0.718; in test [3] (setting [11]), -0.507; in [3] (setting [12]), -1.88. The fluorescence slope in test [5] is -0.477 (inactive); in [7] it was 0.00563 (inactive). In addition, the NADPH fluorescence slope in [6] was -5.1e-06 (inactive). Further, in test [8], the outcome was inactive.

Values taken from PubChem BioAssay.
